Experimental data from ChEMBL document CHEMBL4627410, “Discovery of an Orally Active Small-Molecule Tumor Necrosis Factor-α Inhibitor” (J Med Chem, 2020).
Active and inactive are the calls of the source. The calls are words filed in the database; no cut-off is given here.

Key:
Tumor necrosis factor [1] = target: T1, Tumor necrosis factor (Homo sapiens, UniProt P01375); experiment: Binding affinity to recombinant TNFalpha (unknown origin) expressed in Escherichia coli BL21 (DE3) incubated for 10 mins by MST assay
[2] = target: T2, Tumor necrosis factor (Mus musculus) (UniProt P06804); experiment: (§1) Inhibition of TNF-alpha in mouse RAW264.7 cells assessed as inhibition of LPS-induced IKBalpha phosphorylation at 5 to 20 uM pre-incubated for 12 hrs before LPS stimulation for 2 hrs by Western blot analysis; assay type: cell-based
T2 sequence (whole entry): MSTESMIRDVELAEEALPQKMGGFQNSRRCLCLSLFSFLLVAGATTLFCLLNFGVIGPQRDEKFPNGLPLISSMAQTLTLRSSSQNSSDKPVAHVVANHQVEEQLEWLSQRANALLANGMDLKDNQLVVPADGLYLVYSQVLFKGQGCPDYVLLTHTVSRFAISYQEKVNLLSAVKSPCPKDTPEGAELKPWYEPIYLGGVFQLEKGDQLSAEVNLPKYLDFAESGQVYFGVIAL
Procedure, shortened: (§2)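 RAW264.7 cells (5×10^4 cells/mL) cultured overnight. Compound at 5, 10 or 20 µM for 12 h, then LPS 1 µg/mL for 2 h. Lysed in RIPA, protein equalized by BCA, run on 12% SDS-PAGE. Immunoblotted for IκBα and p-IκBα, ECL detection.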

Mus musculus [3] = experiment: Antiinflammatory activity in Balb/c mouse assessed as inhibition of LPS-induced IL1-beta production at 25 to 50 mg/kg, po pre-treated 90 mins before LPS injection and measured after 4 hrs by sandwich ELISA; assay type: functional, organism-based
Procedure, shortened: (§3)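 Male Balb/c mice, 7–8 weeks old, randomized into control, LPS and two dose groups. Oral dosing 90 min before LPS (1.5 mg/kg, i.p.). Serum taken from clotted blood 4 h after LPS and stored at -80 °C. IL-1β and IL-6 measured by sandwich ELISA. At least six mice per group, each sample run in duplicate.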

Mus musculus [4] = experiment: Antiinflammatory activity in Balb/c mouse model of Imiquimod-induced psoriasis-like skin lesions assessed as reduction of spleen index at 25 to 50 mg/kg, ig; assay type: functional, organism-based
Procedure, shortened: (§4)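 Back skin shaved (5 cm × 4 cm) under isoflurane. Two days later, 5% imiquimod cream applied topically for 6 consecutive days; controls received base cream. Dosing by gavage, with prednisone 5 mg/kg as reference, n=10 per group. Erythema and scaling scored daily and blinded, 0–4. On day 7: spleen index, serum IL-1β and IL-6 by ELISA, and 3 µm H&E back-skin sections. Means ± SD.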

Mus musculus [5] = experiment: Antiinflammatory activity in Balb/c mouse model of collagen-induced arthritis assessed as reduction in serum IL6 level at 25 to 50 mg/kg, ig for 2 weeks by ELISA; assay type: functional, organism-based
Procedure, shortened: (§5)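 Balb/c mice immunized intradermally at the tail base with bovine type II collagen emulsified 1:1 in complete Freund's adjuvant (1 mg/mL, 0.1 mL), with the same boost on day 14. Gavage dosing for 2 weeks; prednisone 5 mg/kg i.g. as reference. Non-immunized normal group included, n=10 per group. Outcomes: four-paw arthritis score, blinded, maximum 16. Spleen index = spleen weight/body weight. Serum cytokines by ELISA. Right hind limb fixed in 4% paraformaldehyde, decalcified 30 days in 12.5% EDTA pH 7.0, 6–8 μm H&E sections graded blindly 0–3.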

Tumor necrosis factor [6] = target: T1, Tumor necrosis factor; experiment: Binding affinity to recombinant TNFalpha (unknown origin) expressed in Escherichia coli BL21 (DE3) assessed as increase in Kd for TNF-alpha-TNFR1 binding at 10 uM pe-incubated for 15 mins before TNFR1 addition and measured after 15 mins by MST assay relative to control
Procedure, shortened: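 TNF-α (C-terminal His6, from E. coli BL21(DE3), purified by Ni-agarose, thrombin digest, anion exchange and size exclusion) at various concentrations was preincubated with 10 µM compound for 15 min at room temperature. The mix was added to an equal volume of RED-labelled TNFR1 in 20 mM HEPES pH 7.5, 0.05% Tween-20. MST was read at 22 °C (100% LED, 20% MST power) and KD was fitted.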

Mus musculus [7] = experiment: Antiinflammatory activity in Balb/c mouse model of collagen-induced arthritis assessed as reduction in serum IL-1beta level at 25 to 50 mg/kg, ig for 2 weeks by ELISA; assay type: functional, organism-based; procedure, shortened: as §5
Mus musculus [8] = experiment: Antiinflammatory activity in Balb/c mouse assessed as inhibition of LPS-induced IL6 production at 25 to 50 mg/kg, po pre-treated 90 mins before LPS injection and measured after 4 hrs by sandwich ELISA; assay type: functional, organism-based; procedure, shortened: as §3
Mus musculus [9] = experiment: Antiinflammatory activity in Balb/c mouse model of Imiquimod-induced psoriasis-like skin lesions assessed as inhibition of inflammation at 25 to 50 mg/kg, ig; assay type: functional, organism-based; procedure, shortened: as §4
Mus musculus [10] = experiment: Antiinflammatory activity in Balb/c mouse model of collagen-induced arthritis assessed as reduction in spleen index at 25 to 50 mg/kg, ig for 2 weeks; assay type: functional, organism-based; procedure, shortened: as §5
Mus musculus [11] = experiment: Antiinflammatory activity in Balb/c mouse model of Imiquimod-induced psoriasis-like skin lesions assessed as reduction of histopathological changes at 25 to 50 mg/kg, ig by H and E staining based histopathological analysis; assay type: functional, organism-based; procedure, shortened: as §4
Mus musculus [12] = experiment: Antiinflammatory activity in Balb/c mouse model of endotoxemia assessed as reduction in emergence of hemorrhagic necrosis at 25 mg/kg, ig pre-treated 2 hrs before LPS injection and measured 12 to 96 hrs post LPS challenge by H and E staining based histopathological analysis; assay type: functional, organism-based
Procedure, shortened: (§6)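 Endotoxemia induced with LPS 15 mg/kg i.p., n=10 per group; controls received saline i.p. Gavage dose given 2 h before LPS, then again at 12, 24, 48, 72 and 96 h. Survival followed daily for up to 2 weeks. Liver and lung fixed in 10% formalin and sections stained with H&E. Means ± SD.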

Tumor necrosis factor [13] = target: T1, Tumor necrosis factor; experiment: Binding affinity to recombinant TNFalpha (unknown origin) expressed in Escherichia coli BL21 (DE3) assessed as protection of TNF-alpha from protease mediated digestion at 2.5 to 20 uM
Procedure, shortened: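 DARTS assay on TNF-α (His6-tagged, expressed in E. coli BL21(DE3) and purified by Ni-affinity, anion exchange and size exclusion). Protein was treated with compound, then digested with pronase for 30 min. Remaining TNF-α was read out.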

Mus musculus [14] = experiment: Antiinflammatory activity in Balb/c mouse model of collagen-induced arthritis assessed as reduction in degree of cartilage and bone destruction and inflammation at 25 to 50 mg/kg, ig for 2 weeks by H and E staining based histopathological analysis; assay type: functional, organism-based; procedure, shortened: as §5
Mus musculus [15] = experiment: Antiinflammatory activity in Balb/c mouse model of endotoxemia assessed as reduction in liver damage at 25 mg/kg, ig pre-treated 2 hrs before LPS injection and measured 12 to 96 hrs post LPS challenge by H and E staining based histopathological analysis; assay type: functional, organism-based; procedure, shortened: as §6
[16] = target: T2, Tumor necrosis factor (Mus musculus); experiment: Inhibition of TNF-alpha in mouse RAW264.7 cells assessed as inhibition of NFkappB/p65 nuclear translocation at 5 to 20 uM by DAPI staining based microscopy; assay type: cell-based
Procedure, shortened: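 RAW264.7 cells grown to 50–70% confluence in glass chambers. Pretreated 12 h with DMSO or compound, then TNF-α 10 ng/mL for 2 h. Fixed in 4% paraformaldehyde, permeabilized with 0.25% Triton X-100, blocked with BSA. Stained with anti-p65 (1:1000, 4 °C overnight), fluorescent secondary (1:500) and DAPI nuclear stain. Imaged by fluorescence microscopy.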

Mus musculus [17] = experiment: Antiinflammatory activity in Balb/c mouse model of collagen-induced arthritis assessed as reduction in arthritic score at 25 to 50 mg/kg, ig for 2 weeks; assay type: functional, organism-based; procedure, shortened: as §5
[18] = Toxicity in mouse RAW264.7 cells at 5 to 20 uM; assay type: cell-based
Mus musculus [19] = experiment: Antiinflammatory activity in Balb/c mouse model of collagen-induced arthritis assessed as reduction in serum IFNgamma level at 25 to 50 mg/kg, ig for 2 weeks by ELISA; assay type: functional, organism-based; procedure, shortened: as §5
Mus musculus [20] = experiment: Antiinflammatory activity in Balb/c mouse model of Imiquimod-induced psoriasis-like skin lesions assessed as reduction of serum IL6 level at 25 to 50 mg/kg, ig after 7 days by ELISA; assay type: functional, organism-based; procedure, shortened: as §4
Mus musculus [21] = experiment: Antiinflammatory activity in Balb/c mouse model of Imiquimod-induced psoriasis-like skin lesions assessed as reduction of serum IL-1beta level at 25 to 50 mg/kg, ig by ELISA; assay type: functional, organism-based; procedure, shortened: as §4
Tumor necrosis factor [22] = target: T1, Tumor necrosis factor; experiment: Binding affinity to recombinant TNFalpha (unknown origin) expressed in Escherichia coli BL21 (DE3) assessed as inhibition of TNFR1 binding to immobilized TNF-alpha pre-incubated with TNFR1 for 20 mins followed by TNFalpha addition and measured after 120 mins by ELISA
Tumor necrosis factor [23] = target: T1, Tumor necrosis factor; experiment: Binding affinity to recombinant TNFalpha (unknown origin) expressed in Escherichia coli BL21 (DE3) assessed as increase in TNF-alpha thermal stability by measuring tolerated temperature (reference value: 90 degC)
Mus musculus [24] = experiment: Antiinflammatory activity in Balb/c mouse model of endotoxemia assessed as reduction in lung damage at 25 mg/kg, ig pre-treated 2 hrs before LPS injection and measured 12 to 96 hrs post LPS challenge by H and E staining based histopathological analysis; assay type: functional, organism-based; procedure, shortened: as §6
Mus musculus [25] = experiment: Antiinflammatory activity in Balb/c mouse model of Imiquimod-induced psoriasis-like skin lesions assessed as decrease in adjusted scale scores consisting of erythema, epidermal acanthosis, and lesions thickness at 25 to 50 mg/kg, ig; assay type: functional, organism-based; procedure, shortened: as §4
[26] = target: T2, Tumor necrosis factor (Mus musculus); experiment: as §1; assay type: cell-based; procedure, shortened: as §2; remark: listed apart in the source
Mus musculus [27] = experiment: Antiinflammatory activity in Balb/c mouse model of collagen-induced arthritis assessed as increase in serum IL10 level at 25 to 50 mg/kg, ig for 2 weeks by ELISA; assay type: functional, organism-based; procedure, shortened: as §5
Mus musculus [28] = experiment: Antiinflammatory activity in Balb/c mouse model of endotoxemia assessed as increase in mouse survival at 25 mg/kg, ig pre-treated 2 hrs before LPS injection and measured 12 to 96 hrs post LPS challenge; assay type: functional, organism-based; procedure, shortened: as §6
Mus musculus [29] = experiment: Antiinflammatory activity in Balb/c mouse model of Imiquimod-induced psoriasis-like skin lesions assessed as reduction of serum IL6 level at 5 mg/kg, ig by ELISA; assay type: functional, organism-based; procedure, shortened: as §4
Mus musculus [30] = experiment: Antiinflammatory activity in Balb/c mouse model of collagen-induced arthritis assessed as reduction in degree of cartilage and bone destruction and inflammation at 5 mg/kg, ig for 2 weeks by H and E staining based histopathological analysis; assay type: functional, organism-based; procedure, shortened: as §5
Mus musculus [31] = experiment: Antiinflammatory activity in Balb/c mouse model of Imiquimod-induced psoriasis-like skin lesions assessed as reduction of serum IL-1beta level at 5 mg/kg, ig by ELISA; assay type: functional, organism-based; procedure, shortened: as §4

T1 sequence (P01375 whole entry): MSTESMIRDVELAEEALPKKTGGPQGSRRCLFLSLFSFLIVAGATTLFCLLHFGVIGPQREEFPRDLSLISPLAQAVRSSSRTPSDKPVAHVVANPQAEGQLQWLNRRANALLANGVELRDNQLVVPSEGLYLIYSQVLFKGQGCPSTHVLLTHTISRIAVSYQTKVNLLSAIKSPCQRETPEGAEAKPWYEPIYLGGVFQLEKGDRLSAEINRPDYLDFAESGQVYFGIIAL

Compound: Cc1cc(C)cc(-n2c(O)c([C@H]3NCCc4c3[nH]c3ccccc43)c(O)nc2=S)c1
- Kd (Tumor necrosis factor [1]): Not Active

Compound: O=C(CCc1ccccc1)[C@H]1Cc2[nH]cnc2CN1C(=O)c1cccs1
- Kd (Tumor necrosis factor [1]): Not Active

Compound: O=C1C[C@H](Nc2ncnc3[nH]cnc23)CN1Cc1ccccc1
- inhibition [2]: Dose-dependent effect
- inhibition (Mus musculus [3]): Active
- Activity (Mus musculus [4]): Active
- Kd (Tumor necrosis factor [1]; read-out: Kd): 82.1 µM
- Activity (Mus musculus [5]): Dose-dependent effect
- fold change (FC) (Tumor necrosis factor [6]): 18
- Activity (Mus musculus [7]): Dose-dependent effect
- inhibition (Mus musculus [8]): Active
- Activity (Mus musculus [9]): Active
- Activity (Mus musculus [10]): Active
- Activity (Mus musculus [11]): Active
- Activity (Mus musculus [12]): Active
- Activity (Tumor necrosis factor [13]): Dose-dependent effect
- Activity (Mus musculus [14]): Active
- Activity (Mus musculus [15]): Active
- inhibition [16]: Active
- Activity (Mus musculus [17]): Active
- IC50 [18]: > 100 µM
- Activity (Mus musculus [19]): Dose-dependent effect
- Activity (Mus musculus [20]): Dose-dependent effect
- Activity (Mus musculus [21]): Dose-dependent effect
- IC50 (Tumor necrosis factor [22]): 0.109 µM
- T (Tumor necrosis factor [23]): 94 °C
- Activity (Mus musculus [24]): Active
- Activity (Mus musculus [25]): Active
- inhibition [26]: Active
- Activity (Mus musculus [27]): Dose-dependent effect
- Activity (Mus musculus [28]): Active

Compound: O=c1c([C@H]2NCCc3c2[nH]c2ccccc32)c(O)[nH]c(=S)n1-c1ccc2ccccc2c1
- Kd (Tumor necrosis factor [1]): Not Active

Compound: Cn1c(SCC(=O)N2CC(=O)Nc3cc(C(F)(F)F)ccc32)nnc1-c1ccccc1Cl
- Kd (Tumor necrosis factor [1]): Not Active

Compound: C[C@]12C=CC(=O)C=C1CC[C@@H]1[C@@H]2C(=O)C[C@@]2(C)[C@H]1CC[C@]2(O)C(=O)CO
- Activity (Mus musculus [29]): Active
- Activity (Mus musculus [30]): Active
- Activity (Mus musculus [31]): Active

Compound: O=c1c([C@H]2NCCc3c2[nH]c2ccccc32)c(O)[nH]c(=S)n1Cc1ccc(F)cc1
- Kd (Tumor necrosis factor [1]): Not Active

Compound: CC1CCc2c([nH]c3ccccc23)[C@H]1c1c(O)nc2n(c1=O)CCS2 (some centres not stated)
- Kd (Tumor necrosis factor [1]): Not Active
